PglD DTNB: PglD (C. jejuni) enzyme inhibition | hit rate 0.098% among 360,000 | purified PglD enzyme, DTNB colorimetric CoA detection | inhibition, % at 12.5 µM; in the data active means inhibition above about 16%, passing the limit was not always enough; inconclusive means no clear call, values can overlap the other calls
Vif inh: blocks HIV Vif function; hit rate 0.35% among 340,000; inhibition, % at 7.49 µM; AID 602346; HEK293T cells, Vif self-association by quenched fluorescence, imaging, 24 h; in the data active means inhibition above about 50%, passing the limit was not always enough; inconclusive means no clear call, values can overlap the other calls; inactive means below about 31%
Cneo AK release: causes C. neoformans cell lysis; hit rate 0.2% among 360,000; lysis activity, % at 15 µM; adenylate kinase release luminescence, 4 h; normalised: neutral wells 0, clomiphene wells 100;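 active means mean lysis activity across replicates of at least 80%, whatever share of replicates individually reach that level; inactive means mean lysis activity below 80%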
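Material: C. neoformans cells; Schedule: 4 h static compound exposure, 37 °C, read 1 h post-reagent; Measured by: adenylate kinase release luminescence; Read-out: signal increase indicating cell lysis; Controls: Clomiphene as positive lysis control.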
rRNA inh HTS: selective bacterial rRNA inhibition in E. coli; E. coli WT GFP vs humanized-ribosome RFP mutants, fluorescence, 24 h; stronger effect = lower value; DMSO median 0, no signal -100; GFP signal change (wild-type ribosome), % (concentration not given with the values); hit rate 1.6% among 350,000;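 active means significant combined selectivity score with lowered wild-type GFP, culture density cut under 30%, mutant RFP and density less affected; inactive means any of these conditions unmet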
PGC1a acetyl inh: lowers PGC1a acetylation signal in U2OS cells | AlphaScreen anti-acetyl-lysine; with virally co-expressed GCN5 acetyltransferase | inhibition, % at 15.6 µM | hit rate 0.17% among 350,000 | AID 651687;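 active means every replicate shows inhibition of at least 40%; inconclusive means mean inhibition at least 40% but some replicate below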
FGF22 binding: FGF22 (human) thermal shift binding; Q9HCT0; recombinant FGF22 thermal shift, SYPRO orange fluorescence; percent of sucrose octasulfate shift, DMSO zero; activity (Tm shift, normalised), % at 9.99 µM; hit rate 1.5% among 340,000; AID 651658;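 active means mean Tm shift, scaled 0 neutral to 100 positive control, at about 1.3% or above, every replicate too, limit read from the data; inconclusive means no clear call, values can overlap the other calls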
Target sequence (Q9HCT0 whole entry, looked up): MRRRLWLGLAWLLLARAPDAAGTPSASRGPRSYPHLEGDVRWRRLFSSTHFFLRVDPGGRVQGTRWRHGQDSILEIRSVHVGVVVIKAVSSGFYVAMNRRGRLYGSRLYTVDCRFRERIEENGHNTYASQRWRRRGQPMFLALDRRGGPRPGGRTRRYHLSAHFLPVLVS
Numbers stand for hits; n = inactive; u = inconclusive; x = no result given. A selection: hits, their analogues and other compounds. The true share with any hit is near 2.9%.

SMILES	PglD DTNB	Vif inh	Cneo AK release	rRNA inh HTS	PGC1a acetyl inh	FGF22 binding
O=C(Nc1ccccc1C(=O)NC(Cc1ccc(O)cc1)C(=O)O)c1ccccc1 (configuration not stated)	n	n	n	n	n	44
CO[C@@H]1CN(C)C(=O)c2ccc(NC(=O)c3ccc4c(c3)OCO4)cc2OC[C@@H](C)N(CC2CC2)C[C@@H]1C	n	x	n	n	n	n
Cc1noc(C)c1S(=O)(=O)Nc1cccc2c1O[C@H](CN(C)Cc1ccc(C(=O)Nc3ccccc3N)cc1)[C@H](C)CN([C@@H](C)CO)C2=O	n	x	n	n	n	n
COC(c1ccccc1)c1nnc(CCC(=O)N(C)C(C2CC2)C2CC2)o1 (configuration not stated)	n	n	n	n	u	44
C[C@H](CO)N1C[C@H](C)[C@H](CN(C)C(=O)Nc2ccc(F)cc2)Oc2ccc(NC(=O)Nc3ccc(C(F)(F)F)cc3)cc2CC1=O	n	x	n	n	n	1.2
CCCN(CCC)CCCNC(=O)C1c2cc(OC)c(OC)cc2C(=O)N(C)C1c1cccs1 (configuration not stated)	n	n	n	x	n	x
COc1ccc(CCCc2n[nH]c(=S)o2)cc1C	n	n	n	n	n	43
Cc1cc(O)c(N)c(C)c1Cl	x	n	x	n	n	43.1
COc1ccc(NC(=O)Nc2ccc3c(c2)CC(=O)N([C@H](C)CO)C[C@H](C)[C@@H](CN(C)C(=O)Nc2ccc(F)cc2)O3)cc1	n	x	n	n	n	n
CCOC(=O)N/N=C/c1ccccc1OCc1ccc(Cl)cc1	x	n	x	-25.1	x	n
COc1cccc(-c2ccc3c(c2)C2CC3CCN2C(C)=O)c1 (configuration not stated)	n	n	n	n	n	n
COc1ccc(CN=Cc2c(C(F)(F)F)[nH][nH]c2=O)cc1	n	n	n	x	n	x
CC(C)C(=O)N=C1SC2CS(=O)(=O)CC2N1Cc1ccc(Cl)cc1 (configuration not stated)	x	n	x	n	x	n
CO[C@@H]1CN(C)C(=O)c2ccc(NC(=O)c3nc4ccccc4s3)cc2OC[C@@H](C)N(Cc2cncnc2)C[C@@H]1C	x	x	x	n	x	x
Cc1noc(C)c1C(=O)OCC(=O)Nc1cccc(S(N)(=O)=O)c1	x	n	x	x	x	43
CSc1nc2ccccc2cc1/C=C(\C#N)c1cccc(Cl)c1	n	63	n	x	n	x
COc1ccccc1CC(=O)Nc1ccc(NC(=O)c2cccs2)cc1	n	n	n	n	x	n
COc1cc(C(=O)Nc2nnc(S(=O)(=O)N3CCCCCC3)s2)cc(OC)c1OC	n	n	n	-31	n	n
COc1ccc(C(=O)Nc2cccc(NC(=O)c3cccs3)c2)cc1	n	n	n	n	x	n
COc1ccc(C2CC(=O)C=C(NCc3ccccc3)C2)cc1 (configuration not stated)	x	n	x	x	n	n
COc1ccc(-c2ccc3c(c2)C2CC3CCN2Cc2ccc(OC(F)(F)F)cc2)cc1 (configuration not stated)	n	n	n	n	x	43
COc1ccccc1NC(=O)N1CC[C@@H]2[C@@H](CO)N(C)c3ccc(-c4cccc(F)c4)cc3[C@@H]21	n	x	n	n	n	n
CC1(C)CC(=O)C(C2C3=C(CC(C)(C)CC3=O)Oc3ccccc32)C(=O)C1 (configuration not stated)	x	n	x	-22.1	n	n
CCOC(=O)COc1cc(-n2c(=S)[nH]c3ccccc3c2=O)c(Cl)cc1Cl	x	n	x	-23	n	n
O=C(Nc1cccc(Cl)c1)c1ccc(S(=O)(=O)NCC2CCCO2)cc1 (configuration not stated)	n	n	n	-21	x	n
SMILES	PglD DTNB	Vif inh	Cneo AK release	rRNA inh HTS	PGC1a acetyl inh	FGF22 binding
CCNC(=O)C[C@@H]1CC[C@H]2[C@H](COc3ccc(NC(=O)Nc4cccc(C)c4)cc3C(=O)N2C)O1	n	x	n	n	n	n
Cn1c(CSc2nc3ccc(Br)cc3[nH]2)nc2ccccc21	n	n	n	-21.6	n	n
CCN(CC)c1ccc(/C=N/NC(=O)c2ccco2)c(O)c1	x	n	x	-39.3	n	n
O=C(CCNC(=O)c1ccc([N+](=O)[O-])cc1)Nc1ccc(N2CCOCC2)cc1N1CCOCC1	x	n	x	n	n	43.1
O=C(NCCc1c[nH]c2ccccc12)/C(=C/c1ccco1)NC(=O)c1ccco1	x	n	x	n	n	43
Cc1ccccc1NC(=O)c1cc([N+](=O)[O-])ccc1NCCN1C(=O)CCC1=O	x	n	x	n	n	43
O=C(/C=C/c1ccccc1Cl)N(Cc1ccccc1)C1CCS(=O)(=O)C1 (configuration not stated)	x	n	x	x	x	x
Cc1ccc(CNc2cc(C(=O)O)ccc2Cl)s1	n	n	n	-32.9	n	n
C=CCOC(=O)[C@H]1[C@@H]2C(=O)O[C@@H](c3ccccc3)[C@@H](c3ccccc3)N2[C@@H](c2ccc(OCCOC(=O)[C@H]3C[C@H]4C(=O)N[C@@H](CC(C)C)C(=O)N4[C@H]3c3cccc(OCCO)c3)cc2)[C@]12C(=O)Nc1ccccc12	x	x	n	x	x	n
COCC#Cc1cnc2c(c1)C(=O)N([C@@H](C)CO)C[C@H](C)[C@@H](CN(C)S(=O)(=O)c1ccccc1)O2	n	x	n	n	n	n
COc1ccc(N2CCN(C(=O)c3ccc(Br)cc3)CC2)c([N+](=O)[O-])c1	x	n	x	-24	n	n
Cc1ccc(-c2cc(C(=O)Nc3ccc(S(=O)(=O)Nc4onc(C)c4C)cc3)c3ccccc3n2)cc1	x	n	x	n	x	1.7
COC(=O)c1sc(-c2ccc(Cl)cc2)cc1NC(=O)CSCC(=O)O	n	51	n	-42	n	n
COC(=O)C[C@@H]1CC[C@H]2[C@H](COc3ccc(NC(=O)C4CCOCC4)cc3C(=O)N2C)O1	x	x	x	n	n	n
COc1ccc(NC(=S)Nc2ccc(OC(F)F)cc2)cn1	x	n	x	n	x	43.4
O=C(Nc1cccc(O)c1)c1cc(-c2ccccc2Cl)on1	n	n	n	-25	x	n
O=C(COc1ccccc1)NNc1nc2ccccc2s1	n	n	n	-28	n	n
CCN(C(=O)COC(=O)c1ccccc1O)c1nc2ccccc2s1	n	n	n	n	n	43
CCS(=O)(=O)NCC[C@@H]1CC[C@@H](NS(=O)(=O)c2cccc(F)c2)[C@@H](CO)O1	n	x	98	n	n	n
CN(C)C(=O)c1cc(C(=O)c2ccccc2Br)c[nH]1	n	n	n	n	n	n
O=S(=O)(c1ccc(-c2ccccc2)cc1)N1CCN(Cc2cccc(OCCO)c2)CC1	x	x	n	x	x	n
CC1=C(O)C(=O)OC1c1c(Cl)cccc1Cl (configuration not stated)	n	n	n	-29	n	n
CC(C(=O)NC1C=CS(=O)(=O)C1)N1C(=O)/C(=C/c2cccc(Cl)c2)SC1=S (configuration not stated)	x	n	x	-28	x	n

Compound activity: PubChem, Broad Institute
